Data as given in publication PMC4100325 (Journal of toxicology and environmental health. Part A, 2014).

Tests used:
[1] = 410 mg DCA/kg/day, subchronic studies; ref Hassoun et al, 2010a; cited from earlier work
[2] = tested on: superoxide anion (SA) production in the livers of mice; test: superoxide anion; format: in vivo, B6C3F1 male mice; details: for slope of regression SA vs Dose: SA as nmoles cytochrome c reduced/ min/ mg protein, dose mg/kg/day; for effect on SA production in livers: gavage daily for 13 weeks
Outline: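 After 13 weeks of daily gavage (test compound, aqueous pH 7; 6 mice/group), liver was homogenised 10% w/v in Tris-KCl, pH 7.4. Homogenate was incubated with 45 nmol cytochrome c in PBS, pH 7.2, for 15 min at 37°C. The reaction was stopped on ice and centrifuged, and the supernatant was read at 550 nm. Values were converted with ε 2.1 × 10^4 M−1 cm−1 to nmol reduced/min/mg Lowry protein; regression was against dose.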

[3] = liver/body weight ratio after subchronic gavage exposure; format: in vivo, B6C3F1 male mice; details: mean ± SD
Outline: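 Male B6C3F1 mice arrived at 6 weeks (~20 g) and were given test compound or water vehicle (pH 7) by daily gavage for 13 weeks, 6/group. Body weights were taken weekly. Animals were killed 24 hr after the last dose (CO2, cervical dislocation) and livers were weighed. Data are means ± S.D.; one-way ANOVA with Tukey post-hoc test.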

liver = details: subchronic studies; ref Hassoun et al. 2010a; cited from earlier work
[4] = tested on: lipid peroxidation (LP) in the livers of mice; test: lipid peroxidation; format: in vivo, B6C3F1 male mice; details: for slope of regression LP vs Dose: LP as nmoles TBARS/mg protein, dose mg/kg/day; for effect on LP in livers: gavage daily for 13 weeks; for intercept of regression LP vs Dose: regression analysis
Outline: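 Mice (6/group) received daily gavage of test compound (pH 7 aqueous) for 13 weeks and were killed 24 hr post-dose. A 10% w/v liver homogenate in Tris-KCl (pH 7.4) was mixed with 1% phosphoric acid, 0.6% thiobarbituric acid and butylated hydroxyanisole, then heated at 100°C for 45 min. TBARS were extracted into n-butanol and read at 535 nm (ε 1.556 × 10^5 M−1 cm−1), normalised to Lowry protein. Means ± S.D. are reported; regression was against dose.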

[5] = tested on: DNA single strand breaks in the livers of mice; test: DNA single strand breaks; format: in vivo, B6C3F1 male mice; details: for intercept of regression DNA-SSBs vs Dose / slope of regression DNA-SSBs vs Dose: DNA-SSBs as elution rate constant k; for slope of regression DNA-SSBs vs Dose: dose mg/kg/day; for effect on DNA SSB in livers: gavage daily for 13 weeks
Outline: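 Male B6C3F1 mice (6/group) were gavaged daily for 13 weeks with test compound in distilled water (pH 7) and killed 24 hr after the last dose. Liver was homogenised 25% w/v in KCl/NaCl/spermine/spermidine/sucrose/EDTA/EGTA/Tris/PMSF/2-mercaptoethanol buffer and spun at 3000 g to get nuclei. These were lysed on 5 µm filters (2% SDS, 25 mM EDTA, pH 10.3, 20 min), then eluted at pH 12.3 into seven 3 ml fractions. DNA was read by diaminobenzoic acid fluorescence (436/521 nm). k = −2.3 × slope of log10 %DNA retained vs eluate volume.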

[6] = tested on: cytochrome c reduction in liver homogenates; details: SOD added to assay mixture of liver homogenate; ref Hassoun and Dey, 2008; cited from earlier work

Molecule | increase in liver/body weight ratio associated with hepatomegaly [1] [fold] | slope of regression SA vs Dose [2] | effect on SA production in livers [2] | Liver/body weight ratio ([3]; DCA 7.5 mg/kg/day by gavage for 13 weeks) | Liver/body weight ratio ([3]; DCA 15 mg/kg/day by gavage for 13 weeks) | Liver/body weight ratio ([3]; DCA 30 mg/kg/day by gavage for 13 weeks) | threshold dose for hepatotoxicity (liver) [mg/kg/day] | slope of regression LP vs Dose [4] | effect on LP in livers [4] | intercept of regression LP vs Dose [4] [nmoles TBARS/mg protein] | intercept of regression DNA-SSBs vs Dose [5] | slope of regression DNA-SSBs vs Dose [5] | effect on DNA SSB in livers [5] | Liver/body weight ratio ([3]; TCA 12.5 mg/kg/day by gavage for 13 weeks) | Liver/body weight ratio ([3]; TCA 25 mg/kg/day by gavage for 13 weeks) | Liver/body weight ratio ([3]; TCA 50 mg/kg/day by gavage for 13 weeks) | inhibition of cytochrome c reduction [6] [%]
O=C(O)C(Cl)Cl [DCA, sodium dichloroacetate] | 1.3 | 0.1036 | dose-dependent increases | 0.054 ± 0.009 | 0.051 ± 0.002 | 0.053 ± 0.007 | 154 | 0.2041 | dose-dependent increases | 1.185 | 0.00215 | 0.000201 | dose-dependent increases | – | – | – | –
O=C(O)C(Cl)(Cl)Cl [TCA, sodium trichloroacetate] | – | 0.0237 | dose-dependent increases | – | – | – | 410 | 0.0631 | dose-dependent increases | 0.870 | 0.00152 | 0.000052 | dose-dependent increases | 0.057 ± 0.003 | 0.055 ± 0.005 | 0.049 ± 0.005 | –
superoxide dismutase [SOD] | – | – | – | – | – | – | – | – | – | – | – | – | – | – | – | – | 91.1
